Measurements from different studies.
Protocols differ between the studies behind these lines. ≈ marks a conversion by molar mass, not a printed value.

`CCCC[C@H]1CN(c2cccc(OC(F)(F)F)c2)C(=O)CN1Cc1cncn1Cc1ccc(Br)cc1` gave an MIC of 3 to 6 µM (Cryptococcus neoformans; microbial growth, broth dilution).
`CC1(C)S[C@@H]2[C@H](NC(=O)[C@H](N)c3ccccc3)C(=O)N2[C@H]1C(=O)O` has an inhibition zone of 27 mm (Listeria monocytogenes; microbial growth, well diffusion; ATCC7644; 60000 µg/mL).
`CCCCCCCC/C=C\CCCCCCCCNC(=O)CP(=O)(O)O` has an MIC of 200 mg/L (Bacillus subtilis; microbial growth; ATCC23857).
The IC50 of `CC(C)CCCCCCCCCCCCCCc1cc(O)cc(O)c1` is reported as 20.3 µM (Listeria monocytogenes; microbial growth; ATCC19115).
The MIC of `CCCCCCCCCCCCCCCC(=O)C(F)(F)P(=O)(O)O` is reported as 200 mg/L (Bacillus subtilis; microbial growth; ATCC23857).
`Cc1ccccc1C(=O)NN=Cc1ccc(O)c(Br)c1` gave an MFC of 4 mg/L (≈ 12 µM) (Cryptococcus neoformans; microbial killing).
For `CC[C@H](C)C[C@H](C)CCCCCCCCC(=O)N[C@H]1C[C@@H](O)[C@@H](NCCN)NC(=O)[C@@H]2[C@@H](O)CCN2C(=O)[C@H]([C@H](O)CCN)NC(=O)[C@H]([C@H](O)[C@@H](O)c2ccc(O)cc2)NC(=O)[C@@H]2C[C@@H](O)CN2C(=O)[C@H]([C@@H](C)O)NC1=O`, the MIC was 0.25 mg/L (Nakaseomyces glabratus; microbial growth, broth dilution; MY1381).
`CCCCCCCCCCCCCCCCCCCCc1cc(O)cc(O)c1` gave an IC50 of > 200 µM (Bacillus subtilis; microbial growth).
For `O=C(CCCCC1CCCCC1)CP(=O)(O)O`, the MIC was 25 mg/L (Bacillus subtilis; microbial growth; ATCC23857).
For `CC(C)C(C)CCCCCCCCCCCc1cc(O)cc(O)c1` (stereo not drawn), the IC50 was 34.2 µM (Listeria monocytogenes; microbial growth; ATCC19115).
The MIC of `CC(=O)C1=C(O)C(CC(C)C)NC1=O` (stereo not drawn) is reported as > 200 mg/L (Proteus vulgaris; microbial growth; ATCC33420).
For `CCCCCC/C=C\CCCCCCCCCC(=O)NP(=O)(O)O`, the MIC was 100 mg/L (Bacillus subtilis; microbial growth; ATCC23857).
`CCOC(=O)c1ccccc1S(=O)(=O)NC(=O)Nc1nc(Cl)cc(OC)n1` gave an MIC50 of 5.6 µM (≈ 2.32 µg/mL) (Nakaseomyces glabratus; microbial growth, broth dilution; 48 h).
`CCCC(=O)CP(=O)(O)O` gave an MIC of > 200 mg/L (Bacillus subtilis; microbial growth; ATCC23857).
`C[C@@H]1[C@H](O)[C@@H](C)/C=C/C=C/C=C/C=C/C=C/C=C/C=C/[C@H](O[C@@H]2O[C@H](C)[C@@H](O)[C@H](N)[C@@H]2O)C[C@@H]2O[C@](O)(C[C@@H](O)C[C@@H](O)[C@H](O)CC[C@@H](O)C[C@@H](O)CC(=O)O[C@H]1C)C[C@H](O)[C@H]2C(=O)O` has an MIC of 1.25 mg/L (Cryptococcus neoformans; microbial growth; ATCC90113).
